In paper PMC10171401 (Nature methods, 2022):
Where two headings read alike, the source gives them in different places.

How the values were obtained:
[1] = system: cAMP in L23 pyramidal neurons; assay: In vivo 2pFLIM of tonic cAMP in L23 pyramidal neurons of awake head-fixed mice; design: species or system mouse; conditions: for effect on cAMP in neuronal dendrites / effect on cAMP in neuronal somas: intraperitoneal, yohimbine 5 mg/kg, propranolol 25 mg/kg
Procedure, shortened: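 Awake, head-fixed mice carried cAMPFIRE-L in L2/3 somatosensory neurons, introduced by in utero electroporation at E15.5, and were imaged by 2pFLIM through a cranial window fitted at P30–60. Isoflurane (1.5%) was given by nose cone; other drugs were given i.p., including morphine at 25 mg/kg. Lifetime was taken as mean photon emission time from soma and dendrite ROIs. Data are mean ± s.e.m.; paired two-tailed t-test.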

cAMP [2] = type: cell-based, human; conditions: propranolol 1 μM; HEK cells
Procedure, shortened: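 HEK-293 cells were grown in MEM with 10% FBS at 37°C in 5% CO2, plated on poly-D-lysine coverslips and transfected by Lipofectamine-2000 (0.5–3 μg plasmid per dish). Cells were given norepinephrine, then 25 μM forskolin plus 50 μM IBMX. CFP/YFP ratios were computed after per-channel background subtraction and normalized to the forskolin/IBMX response. Concentration-response curves were fitted with the Hill equation.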

cAMP [3] = assay: 2pFLIM response to norepinephrine in CA1 neurons in cultured hippocampal slices; type: cell-based, rat
Procedure, shortened: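 Rat hippocampal slices (400 μm, P6–7 pups of both sexes) were cultured at 35°C in 5% CO2 and imaged 2–3 days after transfection in carbogen-gassed aCSF with 4 mM CaCl2 and 4 mM MgCl2. CA1 neurons expressing cAMPFIRE-M received 0.1 μM norepinephrine with or without 1 μM propranolol, followed by wash. cAMPFIRE-L and its R279E mutant received 1 μM norepinephrine. Data are mean ± s.e.m. over cells.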

cAMP in L23 neurons = assay: In vivo 2pFLIM of cAMP responses to enforced running in L23 neurons; design: species or system mouse; conditions: intraperitoneal injection; cAMPFIRE-L
Procedure, shortened: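 cAMPFIRE-L was expressed in L2/3 somatosensory pyramidal neurons by in utero electroporation of C57BL/6 embryos at E15.5. Plasmid (~2–3 μg/μL, 1 μL) went into the lateral ventricle, followed by five 100-ms pulses at 35 V, 1 Hz. A cranial window was fitted at P30–60 with two weeks' recovery. Awake head-fixed mice on a treadmill (rotary-encoder velocity) were imaged by 2pFLIM of running-evoked responses before and after i.p. drug.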

Compound | effect on cAMP levels in neuronal somas ([1]; 1.5% inhaled, measured using cAMPFIRE-L) | time to plateau of cAMP decrease post administration ([1]; morphine 25 mg/kg) | effect on cAMP activity in L23 neurons ([1]; morphine 25 mg/kg, cAMPFIRE-L) | effect on sensor response to norepinephrine (cAMP [2]) | effect on sensor response to norepinephrine (cAMP [3]) | effect on cAMP in neuronal dendrites ([1]; cAMPFIRE-L) | effect on cAMP in neuronal somas ([1]; cAMPFIRE-L) | effect on negative cAMP responses to enforced running (cAMP in L23 neurons) | effect on positive cAMP responses to enforced running (cAMP in L23 neurons)
FC(F)OC(Cl)C(F)(F)F (stereo not shown) [Isoflurane, isoflurane] | significantly reduced | – | – | – | – | – | – | – | –
CN1CC[C@]23c4c5ccc(O)c4O[C@H]2[C@@H](O)C=C[C@H]3[C@H]1C5 [Morphine, morphine] | – | ~ 40 minutes | decreased | – | – | – | – | – | –
CC(C)NCC(O)COc1cccc2ccccc12 (stereo not shown) [propranolol] | – | – | – | blocked | blocked | decreased | decreased | reduced | did not affect
COC(=O)[C@@H]1[C@H]2C[C@H]3c4[nH]c5ccccc5c4CCN3C[C@@H]2CC[C@@H]1O [yohimbine] | – | – | – | – | – | increased | little effect | significantly attenuated | increased
